Experimental data as given in ChEMBL document CHEMBL1153576, “Novel ureas and thioureas of 15-membered azalides with antibacterial activity against key respiratory pathogens” (Eur J Med Chem, 2009).
≈ marks a conversion by molar mass, not a printed value.

What was measured:
Staphylococcus aureus = assay: Antibacterial activity against Staphylococcus aureus ATCC 29213 after 16 to 22 hrs by broth microdilution method; type: functional
Outline: (§1)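 Broth microdilution per the CLSI approved standard (sixth edition), using two-fold serial dilutions of compound in Mueller–Hinton broth. Stocks at 5 mg/ml in DMF. Inoculum came from a direct colony suspension adjusted by turbidity to about 5 × 10⁴ CFU/well final. Trays were incubated at 35 °C for 16–22 h. MIC is the lowest concentration completely inhibiting growth (99% inhibition).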

Streptococcus pneumoniae [1] = assay: Antibacterial activity against erythromycin-susceptible Streptococcus pneumoniae after 16 to 22 hrs by broth microdilution method; type: functional
Outline: (§2)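 Streptococci tested by CLSI broth microdilution in Mueller–Hinton broth with 5% horse serum, using two-fold serial dilutions. Compounds were dissolved in DMF at 5 mg/ml (stock). Inoculum was a turbidity-adjusted direct colony suspension giving about 5 × 10⁴ CFU/well. Trays were held at 35 °C for 16–22 h. MIC is the lowest concentration completely inhibiting growth (99%).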

Streptococcus pneumoniae [2] = assay: Antibacterial activity against efflux-mediated macrolide-resistant Streptococcus pneumoniae after 16 to 22 hrs by broth microdilution method; type: functional
Outline: (§3)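 Two-fold serial dilutions in microdilution trays, following the CLSI dilution standard for aerobic bacteria. Medium was Mueller–Hinton broth with 5% horse serum for streptococci. Stocks were made at 5 mg/ml in DMF. Inoculum came from a direct colony suspension adjusted by turbidity to about 5 × 10⁴ CFU/well final. Incubation was at 35 °C for 16–22 h. MIC is the lowest concentration completely inhibiting growth (99% inhibition).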

Streptococcus pneumoniae [3] = assay: Antibacterial activity against constitutive macrolide-lincosamide-streptogramin-resistant Streptococcus pneumoniae after 16 to 22 hrs by broth microdilution method; type: functional; outline: as §3
Streptococcus pyogenes [4] = assay: Antibacterial activity against erythromycin-susceptible Streptococcus pyogenes after 16 to 22 hrs by broth microdilution method; type: functional; outline: as §2
Streptococcus pyogenes [5] = assay: Antibacterial activity against inducible macrolide-lincosamide-streptogramin-resistant Streptococcus pyogenes 16 to 22 hrs by broth microdilution method; type: functional; outline: as §3
Streptococcus pyogenes [6] = assay: Antibacterial activity against efflux-mediated macrolide-resistance Streptococcus pyogenes after 16 to 22 hrs by broth microdilution method; type: functional; outline: as §3
Moraxella catarrhalis = assay: Antibacterial activity against Moraxella catarrhalis ATCC 23246 after 16 to 22 hrs by broth dilution method; type: functional; outline: as §1
Haemophilus influenzae = assay: Antibacterial activity against Haemophilus influenzae ATCC 49247 after 16 to 22 hrs by broth dilution method; type: functional
Outline: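 Microdilution trays following the CLSI standard, with two-fold serial dilutions in supplemented broth suited to H. influenzae. DMF stocks at 5 mg/ml. Inoculum prepared from a turbidity-adjusted direct colony suspension to about 5 × 10⁴ CFU/well final. Incubated at 35 °C for 16–22 h. MIC is the lowest concentration giving complete (99%) growth inhibition.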

Enterococcus faecalis = assay: Antibacterial activity against Enterococcus faecalis ATCC 29212 after 16 to 22 hrs by broth dilution method; type: functional; outline: as §1
Escherichia coli = assay: Antibacterial activity against Escherichia coli ATCC 25922 after 16 to 22 hrs by broth dilution method; type: functional; outline: as §1
[7] = Chemical stability in 0.01 M artificial gastric juice assessed as half life at 37 degC; type: physicochemical
Outline: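 Acid degradation followed as pseudo-first-order kinetics. Rate constants came from an exponential fit of reactant concentration versus time, and t1/2 was calculated from k.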

SMILES | MIC (Staphylococcus aureus) [µg/mL] | MIC (Streptococcus pneumoniae [1]) [µg/mL] | MIC (Streptococcus pneumoniae [2]) [µg/mL] | MIC (Streptococcus pneumoniae [3]) [µg/mL] | MIC (Streptococcus pyogenes [4]) [µg/mL] | MIC (Streptococcus pyogenes [5]) [µg/mL] | MIC (Streptococcus pyogenes [6]) [µg/mL] | MIC (Moraxella catarrhalis) [µg/mL] | MIC (Haemophilus influenzae) [µg/mL] | MIC (Enterococcus faecalis) [µg/mL] | MIC (Escherichia coli) [µg/mL] | half-life [7] [h]
CC[C@H]1OC(=O)[C@H](C)[C@@H](O[C@H]2C[C@@](C)(OC)[C@@H](O)[C@H](C)O2)[C@H](C)[C@@H](O[C@@H]2O[C@H](C)C[C@H](N(C)C)[C@H]2O)[C@](C)(O)C[C@@H](C)CN(CCCN(CCC#N)C(=S)NCCCc2ccccc2)[C@H](C)[C@@H](O)[C@]1(C)O | 1 (≈ 0.978 µM) | ≤ 0.125 | 32 (≈ 31.3 µM) | 32 (≈ 31.3 µM) | ≤ 0.125 | 8 (≈ 7.82 µM) | 16 (≈ 15.6 µM) | 4 (≈ 3.91 µM) | 4 (≈ 3.91 µM) | 16 (≈ 15.6 µM) | 16 (≈ 15.6 µM) | 
CC[C@H]1OC(=O)[C@H](C)[C@@H](O[C@H]2C[C@@](C)(OC)[C@@H](O)[C@H](C)O2)[C@H](C)[C@@H](O[C@@H]2O[C@H](C)C[C@H](N(C)C)[C@H]2O)[C@](C)(O)C[C@@H](C)CN(CCCN(CCC#N)C(=S)Nc2ccccc2)[C@H](C)[C@@H](O)[C@]1(C)O | 2 (≈ 2.04 µM) | ≤ 0.125 | 32 (≈ 32.6 µM) | > 64 | ≤ 0.125 | 32 (≈ 32.6 µM) | 32 (≈ 32.6 µM) | 4 (≈ 4.08 µM) | 16 (≈ 16.3 µM) | > 64 | > 64 | 
CC[C@H]1OC(=O)[C@H](C)[C@@H](O[C@H]2C[C@@](C)(OC)[C@@H](O)[C@H](C)O2)[C@H](C)[C@@H](O[C@@H]2O[C@H](C)C[C@H](N(C)C)[C@H]2O)[C@](C)(O)C[C@@H](C)CN(CCCN(CCC#N)C(=O)Nc2cccc3ccccc23)[C@H](C)[C@@H](O)[C@]1(C)O | 1 (≈ 0.986 µM) | ≤ 0.125 | 16 (≈ 15.8 µM) | 64 (≈ 63.1 µM) | ≤ 0.125 | 8 (≈ 7.89 µM) | 8 (≈ 7.89 µM) | 0.5 (≈ 0.493 µM) | 4 (≈ 3.94 µM) | 16 (≈ 15.8 µM) | 8 (≈ 7.89 µM) | 1.8
CC[C@H]1OC(=O)[C@H](C)[C@@H](O[C@H]2C[C@@](C)(OC)[C@@H](O)[C@H](C)O2)[C@H](C)[C@@H](O[C@@H]2O[C@H](C)C[C@H](N(C)C)[C@H]2O)[C@](C)(O)C[C@@H](C)CN(CCCN(CCC#N)C(=O)NC(C)c2cccc3ccccc23)[C@H](C)[C@@H](O)[C@]1(C)O (some centres not stated) | 2 (≈ 1.92 µM) | ≤ 0.125 | 32 (≈ 30.7 µM) | 16 (≈ 15.3 µM) | ≤ 0.125 | 8 (≈ 7.67 µM) | 8 (≈ 7.67 µM) | 0.5 (≈ 0.48 µM) | 2 (≈ 1.92 µM) | 16 (≈ 15.3 µM) | 32 (≈ 30.7 µM) | 
CC[C@H]1OC(=O)[C@H](C)[C@@H](O[C@H]2C[C@@](C)(OC)[C@@H](O)[C@H](C)O2)[C@H](C)[C@@H](O[C@@H]2O[C@H](C)C[C@H](N(C)C)[C@H]2O)[C@](C)(O)C[C@@H](C)CN(CCCN(CCC#N)C(=S)Nc2cccc3ccccc23)[C@H](C)[C@@H](O)[C@]1(C)O | 4 (≈ 3.88 µM) | ≤ 0.125 | 16 (≈ 15.5 µM) | 64 (≈ 62.1 µM) | ≤ 0.125 | 32 (≈ 31.1 µM) | 32 (≈ 31.1 µM) | 4 (≈ 3.88 µM) | 8 (≈ 7.76 µM) | 32 (≈ 31.1 µM) | 8 (≈ 7.76 µM) | 
CC[C@H]1OC(=O)[C@H](C)[C@@H](O[C@H]2C[C@@](C)(OC)[C@@H](O)[C@H](C)O2)[C@H](C)[C@@H](O[C@@H]2O[C@H](C)C[C@H](N(C)C)[C@H]2O)[C@](C)(O)C[C@@H](C)CN(CCCN(CCC#N)C(=S)NCc2ccccc2)[C@H](C)[C@@H](O)[C@]1(C)O | 1 (≈ 1.01 µM) | ≤ 0.125 | 16 (≈ 16.1 µM) | 64 (≈ 64.4 µM) | ≤ 0.125 | 16 (≈ 16.1 µM) | 8 (≈ 8.05 µM) | 1 (≈ 1.01 µM) | 4 (≈ 4.02 µM) | 32 (≈ 32.2 µM) | 16 (≈ 16.1 µM) | 
CC[C@H]1OC(=O)[C@H](C)[C@@H](O[C@H]2C[C@@](C)(OC)[C@@H](O)[C@H](C)O2)[C@H](C)[C@@H](O[C@@H]2O[C@H](C)C[C@H](N(C)C)[C@H]2O)[C@](C)(O)C[C@@H](C)CN(CCCN(CCC#N)C(=S)NCCc2ccccc2)[C@H](C)[C@@H](O)[C@]1(C)O | 1 (≈ 0.992 µM) | ≤ 0.125 | 32 (≈ 31.7 µM) | 64 (≈ 63.5 µM) | ≤ 0.125 | 8 (≈ 7.93 µM) | 16 (≈ 15.9 µM) | 2 (≈ 1.98 µM) | 4 (≈ 3.97 µM) | 32 (≈ 31.7 µM) | 16 (≈ 15.9 µM) | 
CC[C@H]1OC(=O)[C@H](C)[C@@H](O[C@H]2C[C@@](C)(OC)[C@@H](O)[C@H](C)O2)[C@H](C)[C@@H](O[C@@H]2O[C@H](C)C[C@H](N(C)C)[C@H]2O)[C@](C)(O)C[C@@H](C)CN(CCCNC(=O)Nc2cccc3ccccc23)[C@H](C)[C@@H](O)[C@]1(C)O | 0.5 (≈ 0.52 µM) | ≤ 0.125 | 4 (≈ 4.16 µM) | > 64 | ≤ 0.125 | 2 (≈ 2.08 µM) | 4 (≈ 4.16 µM) | 0.5 (≈ 0.52 µM) | 1 (≈ 1.04 µM) | 4 (≈ 4.16 µM) | 8 (≈ 8.32 µM) | 1.98
CC[C@H]1OC(=O)[C@H](C)[C@@H](O[C@H]2C[C@@](C)(OC)[C@@H](O)[C@H](C)O2)[C@H](C)[C@@H](O[C@@H]2O[C@H](C)C[C@H](N(C)C)[C@H]2O)[C@](C)(O)C[C@@H](C)CN(CCCN(CCC#N)C(=O)Nc2ccc3ccccc3c2)[C@H](C)[C@@H](O)[C@]1(C)O | 1 (≈ 0.986 µM) | ≤ 0.125 | 16 (≈ 15.8 µM) | 32 (≈ 31.5 µM) | ≤ 0.125 | 16 (≈ 15.8 µM) | 8 (≈ 7.89 µM) | 1 (≈ 0.986 µM) | 2 (≈ 1.97 µM) | 16 (≈ 15.8 µM) | 32 (≈ 31.5 µM) | 
CC[C@H]1OC(=O)[C@H](C)[C@@H](O[C@H]2C[C@@](C)(OC)[C@@H](O)[C@H](C)O2)[C@H](C)[C@@H](O[C@@H]2O[C@H](C)C[C@H](N(C)C)[C@H]2O)[C@](C)(O)C[C@@H](C)CN(C)[C@H](C)[C@@H](O)[C@]1(C)O [AZITHROMYCIN] | 0.5 (≈ 0.668 µM) | ≤ 0.125 | 8 (≈ 10.7 µM) | 64 (≈ 85.4 µM) | ≤ 0.125 | 8 (≈ 10.7 µM) | 4 (≈ 5.34 µM) | ≤ 0.125 | 1 (≈ 1.34 µM) | 8 (≈ 10.7 µM) | 2 (≈ 2.67 µM) | 
